{"source": "paper PMC3437501", "about": "(European Journal of Pain (London, England), 2011)", "key": {"[1]": {"settings": "cited from earlier work"}, "[2]": {"settings": "same dose; ref Fletcher et al., [1995]; cited from earlier work"}, "interleukin 6 (IL6)": {"test_system": "interleukin 6 (IL6)", "experiment": "Interleukin 6 in plasma, CSF and tissue exudate", "format": "in vivo, human", "outline": "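Osteoarthritis patients (59–77 y) undergoing hip arthroplasty under spinal bupivacaine, given oral test compound 120 mg or placebo at 6:30 a.m. on surgery day and next day. Plasma and CSF sampled predose and 1.5–48 h; drain exudate collected over 60 min before 4–48 h, centrifuged, frozen −30 °C. IL6 by ELISA (LOQ 7.8 pg/mL); partial AUCs by linear trapezoidal rule.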"}, "[3]": {"experiment": "Patient ratings of post-operative pain, satisfaction and sleep disturbance", "format": "in vivo, human", "settings": "first 24 h; interaction p = 0.036", "outline": "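Patients dosed orally with 120 mg test compound or placebo on surgery day and next day, double-blind. Global pain and operated-hip pain at rest and passive movement rated on 11-point scale (0 = no pain, 10 = worst) at 4, 8, 12, 24, 26, 32, 48 h. Satisfaction with analgesia on numeric rating scale; sleep disturbance (0–10) at 24, 48, 72 h.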"}, "[4]": {"experiment": "Pharmacokinetics of etoricoxib in plasma, CSF and tissue exudate", "format": "in vivo, human", "settings": "for Cmax / Tmax / Kp: human, 120 mg; for Kp: CSF/plasma", "outline": "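Six hip-arthroplasty patients given oral 120 mg at 6:30 a.m. on surgery day and 24 h later. Blood and intrathecal-catheter CSF sampled predose and 1.5–48 h, first 1 mL CSF discarded; drain exudate collected hourly windows. LC-MS/MS with phenazone internal standard, LOQ 0.2 ng/mL, validated 0.2–200 ng/mL. AUC0–24 h by linear trapezoidal method; CSF/plasma ratio from AUCs, maximal ratio from individual concentrations.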"}, "prostaglandin E2 (PGE2)": {"test_system": "prostaglandin E2 (PGE2)", "experiment": "Prostaglandin E2 in tissue exudate, plasma and CSF", "format": "in vivo, human", "outline": "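Hip-arthroplasty patients dosed orally with 120 mg test compound or placebo on surgery day and next day. Drain exudate collected over 60 min before 4, 8, 12, 24, 26, 32, 48 h, centrifuged, supernatant frozen −30 °C. PGE2 in exudate and plasma by ELISA (LOQ 15 pg/mL). CSF PGE2 by solid-phase extraction LC-MS/MS with prostaglandin D2-d4 (LOQ 25–200 pg/mL). Partial AUCs by trapezoidal rule.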"}, "[5]": {"experiment": "Safety: adverse events and blood loss during surgery", "format": "in vivo, human"}, "[6]": {"experiment": "Post-operative consumption of intrathecal bupivacaine and piritramide", "format": "in vivo, human", "outline": "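After spinal bupivacaine 0.5% via lumbar intrathecal catheter, 0.01% bupivacaine infused intrathecally at 4–6 mL/h plus patient-controlled boluses up to 1 mL every 10 min, 4-h lockout 40 mL. Breakthrough pain: piritramide i.v. up to 5 mg (s.c. up to 15 mg). Total consumption, requests, delivered boluses and request times recorded. Patient lacking catheter excluded.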"}, "[7]": {"settings": "tissue exudate, 12–24 h, mean, n = 6"}, "[8]": {"settings": "tissue exudate, 24–36 h, mean, n = 6"}, "[9]": {"settings": "tissue exudate, 36–47 h, mean, n = 6"}}, "note": "“Also recorded” adds a separate entry of the source. Marks after values point to notes of the source that are not given here."}
{"smiles": "Cc1ccc(-c2cc(C(F)(F)F)nn2-c2ccc(S(N)(=O)=O)cc2)cc1", "note": "[celecoxib]", "values": [{"measurement": "Absorption / bioavailability", "setting": "[1]; oral, ref Brune et al., [2010]", "value": "absorbed slowly and to show variable (low) bioavailability; also recorded: slow and incomplete absorption"}]}
{"smiles": "O=C(c1ccccc1)c1ccc2n1CCC2C(=O)O", "note": "(stereo not shown) [ketorolac]", "values": [{"measurement": "Pain relief with preoperative versus post-operative administration", "setting": "[2]", "value": "significantly superior with preoperative administration"}]}
{"smiles": "Cc1ccc(-c2ncc(Cl)cc2-c2ccc(S(C)(=O)=O)cc2)cn1", "note": "[Etoricoxib, etoricoxib]", "values": [{"measurement": "IL6 cerebrospinal fluid (w/o R111) AUC (1.5–12 h)", "setting": "interleukin 6 (IL6); CSF, 1.5–12 h, mean, n = 6", "value": 340, "unit": "pg·h/mL"}, {"measurement": "IL6 cerebrospinal fluid (w/o R111) AUC (12–24 h)", "setting": "interleukin 6 (IL6); CSF, 12–24 h, mean, n = 6", "value": 660, "unit": "pg·h/mL"}, {"measurement": "IL6 cerebrospinal fluid (w/o R111) AUC (24–36 h)", "setting": "interleukin 6 (IL6); CSF, 24–36 h, mean, n = 5", "value": 575, "unit": "pg·h/mL"}, {"measurement": "IL6 cerebrospinal fluid (w/o R111) AUC (36–48 h)", "setting": "interleukin 6 (IL6); CSF, 36–48 h, mean, n = 5", "value": 436, "unit": "pg·h/mL"}, {"measurement": "IL6 plasma AUC (1.5–12 h)", "setting": "interleukin 6 (IL6); plasma, 1.5–12 h, mean, n = 6", "value": 435, "unit": "pg·h/mL"}, {"measurement": "IL6 plasma AUC (12–24 h)", "setting": "interleukin 6 (IL6); plasma, 12–24 h, mean, n = 6", "value": 596, "unit": "pg·h/mL"}, {"measurement": "IL6 plasma AUC (24–36 h)", "setting": "interleukin 6 (IL6); plasma, 24–36 h, mean, n = 6", "value": 598, "unit": "pg·h/mL"}, {"measurement": "IL6 plasma AUC (36–48 h)", "setting": "interleukin 6 (IL6); plasma, 36–48 h, mean, n = 6", "value": 409, "unit": "pg·h/mL"}, {"measurement": "Time until plasma IL6 returned to preoperative levels", "setting": "interleukin 6 (IL6); plasma, time after surgery", "value": "≤ 20", "unit": "h"}, {"measurement": "IL6 tissue exudate AUC (4–12 h)", "setting": "interleukin 6 (IL6); tissue exudate, 4–12 h, mean, n = 6", "value": 479, "unit": "ng·h/mL"}, {"measurement": "IL6 tissue exudate AUC (12–24 h)", "setting": "interleukin 6 (IL6); [7]", "value": 1606, "unit": "ng·h/mL"}, {"measurement": "IL6 tissue exudate AUC (24–36 h)", "setting": "interleukin 6 (IL6); [8]", "value": 1200, "unit": "ng·h/mL"}, {"measurement": "IL6 tissue exudate AUC (36–47 h)", "setting": "interleukin 6 (IL6); [9]", "value": 861, "unit": "ng·h/mL"}, {"measurement": "Post-operative analgesic satisfaction versus placebo", "setting": "[3]", "value": "significantly higher"}, {"measurement": "Cmax", "setting": "[4]; CSF, po", "value": 160, "unit": "ng/mL"}, {"measurement": "Tmax", "setting": "[4]; CSF, po", "value": 1.5, "unit": "h"}, {"measurement": "Kp", "setting": "[4]; oral, CSF/plasma ratio AUC 0–24 h, individual ratios, mean (range)", "value": 0.041}, {"measurement": "Kp", "setting": "[4]; oral, Maximal CSF/plasma conc. ratio, individual maximal concentration ratio, mean (SD)", "value": 0.122}, {"measurement": "Tmax", "setting": "[4]; oral", "value": "< 2", "unit": "h"}, {"measurement": "Cmax", "setting": "[4]; plasma, po", "value": 1880, "unit": "ng/mL"}, {"measurement": "Tmax", "setting": "[4]; plasma, po", "value": 1.5, "unit": "h"}, {"measurement": "CSF/plasma ratio AUC 0–48 h", "setting": "[4]; individual ratios, mean (range), subgroup n = 5", "value": "4.7 (2.8–8.1) ^b %"}, {"measurement": "tmax for CSF/plasma conc. ratio", "setting": "[4]; median (range)", "value": "1.75 (1.5–32) h"}, {"measurement": "Absorption, bioavailability and elimination", "setting": "[1]; ref Agrawal et al., [2003]", "value": "fast absorption, high bioavailability and slow elimination"}, {"measurement": "Concentrations of PGE2 in plasma and CSF", "setting": "prostaglandin E2 (PGE2); plasma and CSF, both groups, differences not significant", "value": "near or below the LOQ"}, {"measurement": "PGE2 production in the surgical wound", "setting": "prostaglandin E2 (PGE2); preoperative administration", "value": "complete blockade"}, {"measurement": "PGE2 tissue exudate AUC (4–12 h)", "setting": "prostaglandin E2 (PGE2); tissue exudate (hip drain), 4–12 h, mean, n = 6", "value": 40, "unit": "ng·h/mL"}, {"measurement": "PGE2 tissue exudate AUC (12–24 h)", "setting": "prostaglandin E2 (PGE2); [7]", "value": 48, "unit": "ng·h/mL"}, {"measurement": "PGE2 tissue exudate AUC (24–36 h)", "setting": "prostaglandin E2 (PGE2); [8]", "value": 29, "unit": "ng·h/mL"}, {"measurement": "PGE2 tissue exudate AUC (36–47 h)", "setting": "prostaglandin E2 (PGE2); [9]", "value": 16, "unit": "ng·h/mL"}, {"measurement": "PGE2 concentration in wound fluid", "setting": "prostaglandin E2 (PGE2); wound fluid, versus fast increase in placebo group, treatment p = 0.014", "value": "remained low throughout"}, {"measurement": "Intra-OP BL (blood loss during surgery)", "setting": "[5]; 120 mg 2 h before surgery, mean (SD), n = 6", "value": "383 (98) mL"}, {"measurement": "Unwanted drug effects", "setting": "[5]; either treatment group", "value": "not seen"}, {"measurement": "Demand for piritramide versus placebo", "setting": "[6]; 2 to 48 h, main effect treatment p = 0.003", "value": "significantly higher in the placebo group"}, {"measurement": "On request local anaesthetic administration versus placebo", "setting": "[6]; only during the first 12 h post-operatively, main effect treatment p = 0.052", "value": "higher in the placebo group"}]}
